According to ChEMBL document CHEMBL3286131, “Design, synthesis and systematic evaluation of cytotoxic 3-heteroarylisoquinolinamines as topoisomerases inhibitors” (Eur J Med Chem, 2014):

Columns and labels:
[1] = tested on: HeLa; assay: Cell cycle arrest in human HeLa cells assessed as accumulation at G0/G1 phase phase at 50 uM after 24 hrs using […] by flow cytometry analysis relative to control; format: functional
Method in brief: (§1)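 HeLa cells exposed to graded compound concentrations for 24 h, harvested by centrifugation, PBS-washed twice, fixed overnight on ice in 70% ethanol. Stained with 10 μg/mL propidium iodide plus 0.5 mg/mL RNase and 0.1% Triton X-100 in PBS, 30 min at 37 °C in the dark. Flow cytometry gates: sub-G0/G1, G0/G1, S, G2/M.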

[2] = tested on: HeLa; assay: Cell cycle arrest in human HeLa cells assessed as accumulation at sub-G0/G1 phase at 50 uM after 24 hrs using […] by flow cytometry analysis relative to control; format: functional; method in brief: as §1
[3] = tested on: HeLa; assay: Cell cycle arrest in human HeLa cells assessed as accumulation at G2/M phase phase at 50 uM after 24 hrs using […] by flow cytometry analysis relative to control; format: functional; method in brief: as §1
[4] = tested on: HeLa; assay: Cell cycle arrest in human HeLa cells assessed as accumulation at G0/G1 phase phase at 5 uM after 24 hrs using ethidium bromide staining by flow cytometry analysis relative to control; format: functional; details: in the assay text read “propidium iodide staining” for “ethidium bromide staining”; method in brief: as §1
[5] = tested on: HeLa; assay: Cell cycle arrest in human HeLa cells assessed as accumulation at S phase phase at 5 uM after 24 hrs using ethidium bromide staining by flow cytometry analysis relative to control; format: functional; details: in the assay text read “propidium iodide staining” for “ethidium bromide staining”; method in brief: as §1
[6] = tested on: HeLa; assay: Cell cycle arrest in human HeLa cells assessed as accumulation at G2/M phase phase at 5 uM after 24 hrs using ethidium bromide staining by flow cytometry analysis relative to control; format: functional; details: in the assay text read “propidium iodide staining” for “ethidium bromide staining”; method in brief: as §1
[7] = tested on: HeLa; assay: Cell cycle arrest in human HeLa cells assessed as accumulation at sub-G0/G1 phase at 10 uM after 24 hrs using ethidium bromide staining by flow cytometry analysis relative to control; format: functional; details: in the assay text read “propidium iodide staining” for “ethidium bromide staining”; method in brief: as §1
[8] = tested on: T47D; assay: Cytotoxicity against human T47D cells after 2 days; format: functional, cell-based; details: t47d
Method in brief: (§2)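 Cells seeded at 2-4 × 10^4 per well in medium with 10% FBS and incubated overnight at 37 °C, 5% CO2. Graded compound concentrations added on day 2. CCK-8 reagent added on day 4 for a further 4 h, absorbance read at 450 nm. IC50 from a four-parameter logistic fit; mean ± S.D. of three experiments run in triplicate.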

[9] = Cytotoxicity against human HCT15 cells after 2 days; format: functional, cell-based, HCT-15; method in brief: as §2
[10] = tested on: HeLa; assay: Cell cycle arrest in human HeLa cells assessed as accumulation at S phase phase at 50 uM after 24 hrs using […] by flow cytometry analysis relative to control; format: functional; method in brief: as §1
[11] = tested on: DU-145; assay: Cytotoxicity against human DU145 cells after 2 days; format: functional, cell-based; method in brief: as §2
[12] = tested on: HeLa; assay: Cell cycle arrest in human HeLa cells assessed as accumulation at G0/G1 phase phase at 10 uM after 24 hrs using ethidium bromide staining by flow cytometry analysis relative to control; format: functional; details: in the assay text read “propidium iodide staining” for “ethidium bromide staining”; method in brief: as §1
[13] = tested on: HeLa; assay: Cell cycle arrest in human HeLa cells assessed as accumulation at S phase phase at 25 uM after 24 hrs using […] by flow cytometry analysis relative to control; format: functional; method in brief: as §1
[14] = Cytotoxicity against human MCF10A cells after 2 days; format: cell-based, MCF-10A; method in brief: as §2
[15] = tested on: HeLa; assay: Cell cycle arrest in human HeLa cells assessed as accumulation at G2/M phase phase at 10 uM after 24 hrs using ethidium bromide staining by flow cytometry analysis relative to control; format: functional; details: in the assay text read “propidium iodide staining” for “ethidium bromide staining”; method in brief: as §1
[16] = tested on: HeLa; assay: Cell cycle arrest in human HeLa cells assessed as accumulation at sub-G0/G1 phase at 25 uM after 24 hrs using […] by flow cytometry analysis relative to control; format: functional; method in brief: as §1
[17] = tested on: HeLa; assay: Cell cycle arrest in human HeLa cells assessed as accumulation at G2/M phase phase at 25 uM after 24 hrs using […] by flow cytometry analysis relative to control; format: functional; method in brief: as §1
[18] = tested on: HeLa; assay: Cell cycle arrest in human HeLa cells assessed as accumulation at S phase phase at 10 uM after 24 hrs using ethidium bromide staining by flow cytometry analysis relative to control; format: functional; details: in the assay text read “propidium iodide staining” for “ethidium bromide staining”; method in brief: as §1
[19] = tested on: HeLa; assay: Cell cycle arrest in human HeLa cells assessed as accumulation at G0/G1 phase phase at 25 uM after 24 hrs using […] by flow cytometry analysis relative to control; format: functional; method in brief: as §1

| SMILES | Activity [1] [%] | Activity [2] [%] | Activity [3] [%] | Activity [4] [%] | Activity [5] [%] | Activity [6] [%] | Activity [7] [%] | IC50 [8] [µM] | Activity [10] [%] | IC50 ([11]; du-145) [µM] | Activity [12] [%] | Activity [13] [%] | IC50 ([14]; mcf-10a) [µM] | Activity [15] [%] | Activity [16] [%] | Activity [17] [%] | Activity [18] [%] | Activity [19] [%] | IC50 ([9]; hct-15) [µM] | IC50 ([11]; Homo sapiens, DU-145, 48 h) [µM] | also measured |
| --- | --- | --- | --- | --- | --- | --- | --- | --- | --- | --- | --- | --- | --- | --- | --- | --- | --- | --- | --- | --- | --- |
| CCN1CCN(c2nc(-c3cccs3)cc3ccccc23)CC1 | 71.23 | 3.97 | 11.7 | 65.03 | 10.47 | 14.89 | 2.08 | 17.4 | 7.96 | > 50 | 66.35 | 13.4 | 49 | 17.28 | 3.77 | 19.68 | 9.46 | 55.62 |  |  | IC50 ([9]; Homo sapiens, HCT-15, 48 h): 7.42 µM |
| c1csc(-c2cc3ccccc3c(N3CCNCC3)n2)c1 | 4.52 | 90.21 | 0.72 | 59.83 | 13.11 | 16.28 | 1.85 | 9.53 | 1.16 | 17.6 | 61.34 | 8.71 | 44.1 | 16.57 | 1.77 | 14.88 | 12.03 | 67.7 | 1.25 |  |  |
| CCN1CCN(c2nc(-c3cccs3)cc3cc(C)ccc23)CC1 | 2.37 | 96.49 | 0.22 | 65.61 | 9.77 | 17.4 | 2.63 | 8.45 | 0.47 |  | 58.48 | 13.57 | 33.9 | 18.01 | 3.17 | 13.75 | 13.41 | 63.92 |  | 17.2 | IC50 ([9]; Homo sapiens, HCT-15, 48 h): 2.41 µM |
| Cl.c1csc(-c2cc3ccccc3c(N3CCNCC3)n2)c1 | 0.18 | 99.58 | 0.02 | 60.31 | 12.7 | 16.24 | 3.57 | 4.51 | 0.04 | 8.25 | 67.99 | 1.85 | 18.1 | 15.05 | 85.1 | 1.23 | 7.13 | 7.25 | 5.45 |  |  |
| CCN1CCN(c2nc(-c3cccs3)cc3ccccc23)CC1.Cl | 31.74 | 54.68 | 3.46 | 68.51 | 9.99 | 15.9 | 2.59 | 8.08 | 6.9 |  | 57.14 | 18.42 | 23.8 | 20 | 2.67 | 15.75 | 12.88 | 54.43 | 9.29 | 46.6 |  |
| Cc1ccc2c(N3CCNCC3)nc(-c3cccs3)cc2c1 | 1.4 | 97.06 | 0.04 | 62.69 | 11.25 | 11.58 | 92.31 | 8.74 | 0.35 |  | 3.24 | 0.5 |  | 0.23 | 96 | 0.22 | 0.64 | 1.89 | 1.31 | 8.31 | IC50 ([14]; Homo sapiens, MCF-10A, 48 h): 7.25 µM |
